In ChEMBL document CHEMBL1125564, “Selective, centrally acting serotonin 5-HT2 antagonists. 2. Substituted 3-(4-fluorophenyl)-1H-indoles” (J Med Chem, 1992):

What was measured:
[1] = molecular target: Serotonin 2 (5-HT2) receptor (Rattus norvegicus, UniProt P30994+P08909+P14842); experiment: Displacement of [3H]ketanserin from 5-hydroxytryptamine 2 receptor in rat cortical membranes; assay type: cell membranes, Membrane
Outline: (§1)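 Two full concentration curves per compound, five concentrations in triplicate covering three decades. IC50 read from log-concentration curves, given as logarithmic mean of at least two determinations. Ratios beyond 3 × SD prompted extra runs, with outliers discarded.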

[2] = molecular target: T1, Alpha-1A adrenergic receptor (Rattus norvegicus, UniProt P43140); experiment: Displacement of [3H]prazosin from Alpha-1 adrenergic receptor in whole rat brain membranes; assay type: cell membranes; outline: as §1
T1 sequence (P43140 whole entry): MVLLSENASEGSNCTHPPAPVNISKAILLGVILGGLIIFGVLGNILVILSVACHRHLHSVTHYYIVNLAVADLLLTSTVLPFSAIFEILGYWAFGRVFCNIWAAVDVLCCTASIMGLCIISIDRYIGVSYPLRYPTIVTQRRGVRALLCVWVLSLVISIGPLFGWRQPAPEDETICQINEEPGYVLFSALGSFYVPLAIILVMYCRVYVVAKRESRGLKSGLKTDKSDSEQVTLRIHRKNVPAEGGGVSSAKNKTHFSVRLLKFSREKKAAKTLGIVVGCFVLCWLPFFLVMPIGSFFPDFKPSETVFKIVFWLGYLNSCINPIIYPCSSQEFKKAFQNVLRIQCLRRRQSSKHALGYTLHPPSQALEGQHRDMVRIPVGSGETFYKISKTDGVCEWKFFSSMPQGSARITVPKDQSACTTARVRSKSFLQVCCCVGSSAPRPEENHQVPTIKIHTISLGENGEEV

[3] = molecular target: D(2) dopamine receptor (Rattus norvegicus, UniProt P61169); experiment: Displacement of [3H]spiperone from Dopamine receptor D2 rat striatal membranes; assay type: cell membranes, Membrane; outline: as §1
[4] = tested on: Rattus norvegicus; experiment: Compound was evaluated for the inhibition of quipazine-induced head twitches after 24 hr (administered subcutaneously); assay type: functional; conditions: sc
Outline: (§2)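 Male Wistar rats (Mol:Wist, SPF, 170–270 g), at least four per dose, dosed sc or po 2 or 24 h before quipazine (15 μmol/kg, sc). Head twitches counted 30–40 min after quipazine and expressed as percent of a quipazine-treated control group. ED50 by log-probit analysis.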

[5] = tested on: Rattus norvegicus; experiment: Compound was evaluated for the inhibition of quipazine-induced head twitches after 24 hr (administered perorally); assay type: functional; conditions: po; outline: as §2
[6] = tested on: Rattus norvegicus; experiment: Compound was evaluated for the inhibition of pergolide-induced reactions after 2 hr (administered subcutaneously); assay type: functional; conditions: sc
Outline: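 Male Wistar rats with unilateral 6-OHDA lesions; test compound given sc 2 h before pergolide (0.05 μmol/kg, sc) to induce contralateral circling. Each dose scored as percent of the rat's mean control sessions 1 week before and 1 week after the test, at least four rats per dose. ED50 by log-probit analysis.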

[7] = tested on: Rattus norvegicus; experiment: Compound was evaluated for the inhibition of quipazine-induced head twitches after 2 hr (administered subcutaneously); assay type: functional; conditions: sc; outline: as §2

Chain of D(2) dopamine receptor (P61169 whole entry): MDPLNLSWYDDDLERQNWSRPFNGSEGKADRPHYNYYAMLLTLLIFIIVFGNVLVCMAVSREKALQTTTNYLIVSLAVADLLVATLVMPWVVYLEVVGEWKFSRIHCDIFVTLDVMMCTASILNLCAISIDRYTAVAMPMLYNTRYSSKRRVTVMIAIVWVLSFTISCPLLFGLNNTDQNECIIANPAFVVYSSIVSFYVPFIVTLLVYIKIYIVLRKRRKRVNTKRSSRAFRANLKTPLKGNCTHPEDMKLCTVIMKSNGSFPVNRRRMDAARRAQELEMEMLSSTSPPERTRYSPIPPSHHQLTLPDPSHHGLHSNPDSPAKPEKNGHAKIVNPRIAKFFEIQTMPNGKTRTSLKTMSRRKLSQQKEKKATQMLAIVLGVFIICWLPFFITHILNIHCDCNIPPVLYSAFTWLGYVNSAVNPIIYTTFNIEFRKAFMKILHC

Row | Structure (SMILES) | IC50 [1] | IC50 [2] | IC50 [3] | ED50 [4] | ED50 [5] | ED50 [6] | ED50 [7]
1 | Cc1ccc2c(c1)c(-c1ccc(F)cc1)cn2N1CCN(C)CC1 | 15 nM | 500 nM |  |  |  |  | 
2 | Cc1ccc2c(c1)c(-c1ccc(F)cc1)c(C)n2C1CCN(C)CC1 | 5.3 nM | 2700 nM |  | 0.028 µmol/kg | 0.046 µmol/kg | > 30 µmol/kg | 0.25 µmol/kg
3 | Cc1ccc2c(c1)c(-c1ccc(F)cc1)cn2C1CCN(CCNC(=O)N(C)C)CC1 | 2.3 nM | 89 nM |  |  |  |  | 
4 | Cc1ccc2c(c1)c(-c1ccc(F)cc1)cn2C1CCN(CCN2CCN(C(C)C)C2=O)CC1 | 2.7 nM | 280 nM |  | 0.014 µmol/kg | 0.019 µmol/kg | > 18 µmol/kg | 0.062 µmol/kg
5 | CC(C)N1CCN(CCN2CCC(c3cn(-c4ccc(F)cc4)c4cc(Cl)ccc34)CC2)C1=O |  | 70 nM |  |  |  |  | 
6 | Cc1ccc2c(c1)c(-c1ccc(F)cc1)cn2C1CCN(C)CC1 | 4.5 nM | 190 nM |  |  |  |  | 
7 | CNC(=O)N(C)CCN1CCC(n2cc(-c3ccc(F)cc3)c3cc(C)ccc32)CC1 | 2.2 nM | 54 nM | 1200 nM | 0.0021 µmol/kg | 0.004 µmol/kg | > 22 µmol/kg | 0.036 µmol/kg
8 | O=C1NCCN1CCN1CCC(c2cn(-c3ccc(F)cc3)c3ccc(Cl)cc23)CC1 [SERTINDOLE] |  | 3.4 nM |  |  |  |  | 

Now from value to compound, other results behind:

Row | IC50 [1] | IC50 [2] | IC50 [3] | Structure (SMILES) | ED50 [4] | ED50 [5] | ED50 [6] | ED50 [7]
9 | 5.8 nM | 27 nM | 530 nM | Cc1cccc2c(-c3ccc(F)cc3)cn(C3=CCN(CCN4CCNC4=O)CC3)c12 |  |  |  | 
10 | 2.8 nM | 1000 nM |  | Cc1ccc2c(c1)c(-c1ccc(F)cc1)c(C)n2C1=CCN(CCN2CCNC2=O)CC1 |  |  |  | 
11 | 3.2 nM | 19 nM |  | O=C1NCCN1CCN1CCC(n2cc(-c3ccc(F)cc3)c3cc(F)ccc32)CC1 |  |  |  | 
12 | 1.6 nM | 71 nM |  | Cc1ccc2c(c1)c(-c1ccc(F)cc1)cn2C1CCN(CCN2CCNC2=O)CC1 | 0.0081 µmol/kg | 0.0041 µmol/kg | > 24 µmol/kg | 0.019 µmol/kg
13 | 3.6 nM | 23 nM | 370 nM | Cc1cccc2c(-c3ccc(F)cc3)cn(C3CCN(CCN4CCNC4=O)CC3)c12 |  |  |  | 
14 | 7.9 nM | 34 nM | 200 nM | Cc1cccc2c1c(-c1ccc(F)cc1)cn2C1CCN(CCN2CCNC2=O)CC1 |  |  |  | 
15 | 1.5 nM | 24 nM | 280 nM | Cc1ccc2c(c1)c(-c1ccc(F)cc1)cn2C1=CCN(CCN2CCNC2=O)CC1 |  |  |  | 
16 | 3.4 nM | 2300 nM |  | Cc1ccc2c(c1)c(-c1ccc(F)cc1)c(C)n2C1CCN(CCN2CCNC2=O)CC1 | 0.0041 µmol/kg | 0.038 µmol/kg | > 23 µmol/kg | 0.096 µmol/kg
17 | 9.3 nM | 190 nM | 2500 nM | O=C1NCCN1CCN1CCC(n2cc(-c3ccc(F)cc3)c3cc(C(F)(F)F)ccc32)CC1 |  |  |  | 
18 | 5.7 nM | 67 nM |  | O=C1NCCN1CCN1CCC(n2cc(-c3ccc(F)cc3)c3cc(Cl)ccc32)CC1 |  |  |  | 
19 | 3.1 nM | 6.3 nM |  | O=C1NCCN1CCN1CCC(n2cc(-c3ccc(F)cc3)c3ccccc32)CC1 |  |  |  | 
20 | 1.9 nM | 11 nM |  | O=C1NCCN1CCN1CCC(n2cc(-c3ccc(F)cc3)c3ccc(Cl)cc32)CC1 | 0.68 µmol/kg |  | 9.3 µmol/kg | 0.3 µmol/kg
